Screens from PubChem BioAssay.
Lung fibro prol = blocks proliferation of human lung fibroblasts; LL 47 human lung fibroblast viability, ATP luminescence; stronger effect = lower value; viability, % at 10 µM; 85,000 compounds, 1.1% hits; AID 719;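 active = viability at or below 50% in the single dose screen; inactive = viability above 50%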;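 also: compound exposure lasted 72 h before the ATP readout; 100% = median luminescence of untreated cell-only wells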
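Test system: LL 47 human lung fibroblasts / Incubation: 72 h compound exposure at 37 °C after overnight plating / Technique: luminescent ATP detection, CellTiter-Glo / Compound dosing: 0.1% DMSO in all compound wells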
PTEN del growth = growth suppressors of cells with PTEN tumor suppressor deletion; 140,000 compounds, 1.2% hits; viability, % at 10 µM; HCT116 PTEN-null viability, CellTiter-Glo, 60 h; stronger effect = lower value;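 active = viability at or below a set limit, 4 SD under the median of all tested compounds, cut at about 3.7% in these data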;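 also: PTEN knockout HCT116 line with beta catenin targeted HCT116 as companion control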
HUVEC prolif 384 = inhibitors of human endothelial cell proliferation. 86,000 compounds, 1.1% hits. HUVEC proliferation, CellTiter-Glo luminescence, 72 h; stronger effect = lower value. viability, % at 10 µM (by protocol);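 active = viability at or below 30%; inactive = viability above 30%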;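 also: 100% = median luminescence of DMSO-only cell control wells on each plate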
H69AR inhibit = growth inhibitors of human H69AR lung tumor cells; H69AR lung tumor viability, ATP luminescence, 72 h; stronger effect = lower value; viability, % at 10 µM; 85,000 compounds, 6% hits; AID 598;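 active = viability at or below 40%; inactive = viability above 40%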;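 also: multidrug resistant small cell line overexpressing MRP-1 efflux transporter; 100% = mean luminescence of untreated control wells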
bCat KO growth = beta-catenin-lacking colon tumor cell growth suppression. HCT116 beta-catenin knockout viability, CellTiter-Glo, 60 h; stronger effect = lower value. viability, % at 10 µM. 140,000 compounds, 1.5% hits;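 active = viability at or under a set limit, the compound median less 4 SD, cut at about 6% in these data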;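 also: 0% = Hyamine 1622 control at 20 µM and 100% = untreated cell control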
The depositor's hits bear a star; . = not tested or not shown. This is one part of a sample in which hits are shown more often than they occur.

SMILES	Lung fibro prol	PTEN del growth	HUVEC prolif 384	H69AR inhibit	bCat KO growth
COc1ccc(C(=O)N2CCCC(c3nc(-c4cc(OC)c(OC)c(OC)c4)no3)C2)cc1 (stereo not drawn)	93.1	92.2	78.8	34.9*	90.0
COC1(OC)N=C(N)C2(C#N)C(c3ccc4c(c3)OCO4)C12C#N (stereo not drawn)	87.2	116.5	84.4	32.9*	86.9
Cc1ccc(-c2[nH]c3ccccc3c2SCCNC(=O)c2ccc(S(=O)(=O)N3CCOCC3)cc2)cc1	.	0.8*	.	.	0.8*
O=C1C(Cl)=C(N2CCCCC2)C(=O)C(Cl)=C1c1cnc(N2CCCCC2)s1	18.8*	1.5*	14.2*	1.6*	1.1*
Cc1cc(NC(=O)c2cccc(S(=O)(=O)N3CCCCCC3)c2)n(-c2ccccn2)n1	87.9	84.0	87.5	66.0	71.7
CC1(C)CC(=O)c2cc(C(=O)NCc3ccco3)c(=O)n(-c3ccccc3)c2C1	93.6	90.9	77.7	29.7*	92.1
Cc1ccc(C2OCC3(CO)COC(c4ccc(C)cc4)N23)cc1 (stereo not drawn)	91.9	92.2	104.2	74.1	102.9
Cc1nc2c(-c3ccccc3)c(C)nn2c(C)c1CCC(=O)NCc1ccco1	92.6	102.7	92.9	65.5	95.1
Cc1ccc(C(=O)N/C(=C\c2ccc(-c3ccc([N+](=O)[O-])cc3)o2)C(=O)NC2CCS(=O)(=O)C2)cc1 (stereo not drawn)	.	84.8	.	.	84.8
O=C(NNC1=C(C(=O)C(F)(F)F)CCC1)c1cccc(Cl)c1	69.3	37.3	22.5*	29.4*	37.3
COc1ccc2c(c1)c1ncnc(N3CCN(Cc4ccc5c(c4)OCO5)CC3)c1n2C	91.1	17.4	64.5	27.6*	12.7
CCCCN(C)CCC(=O)Nc1ccc(OC)cc1OC	.	85.0	.	.	91.3
Cc1c(C(=O)OCc2ccccc2)[nH]c2c1C(=O)CC(c1ccco1)C2 (stereo not drawn)	27.3*	16.1	22.1*	25.6*	14.7
CC(=O)Nc1ccc(Nc2cc(C)nc3c(-c4ccc(Cl)cc4)c(C)nn23)cc1	.	73.7	.	.	90.1
CCN1CCN(c2cc(C)c3cc(NC(=O)c4ccc(Br)o4)ccc3n2)CC1	42.7*	9.4	4.5*	41.5	8.0
CCN(Cc1nc2ccccc2c(=O)[nH]1)Cc1nc2cc(OC)c(OC)cc2c(=O)[nH]1	103.3	99.7	92.9	14.7*	97.1
O=C(CSc1ccccn1)Nc1nc2ccc(Br)cc2s1	.	101.2	.	.	90.7
CN(C1=C(NC(=O)c2ccccc2)C(=O)c2ccccc2C1=O)C1CCS(=O)(=O)C1 (stereo not drawn)	.	5.0	.	.	2.7*
CCCCCCCCC/C(=N\O)c1ccccn1	36.1*	7.0	5.4*	79.8	3.4*
Cc1cccc(OCCCN2CCCCCC2)c1	104.8	89.5	106.2	83.5	97.1
Cn1cc(C(=O)NCCN2CCN(c3cccc(Cl)c3)CC2)c2c3ccccc3n(C)c2c1=O	90.6	54.5	58.1	15.7*	15.1
CC(=O)c1c(C)[nH]c(C(=O)N2CCN(c3cc(Cl)ccc3C)CC2)c1C	54.7	18.2	50.9	17.1*	20.2
CC(C)CCn1c(Sc2nc3ccccc3o2)nc2c1c(=O)[nH]c(=O)n2C	.	3.4*	.	.	5.4*
Cc1nnc2sc(-c3ccc(NC(=O)CSc4ccc(Cl)cc4)cc3)nn12	98.2	100.8	75.4	92.6	96.4
O=C(CCl)Nc1cccc(-c2cnc3ccccc3n2)c1	2.7*	3.0*	4.1*	1.5*	5.1*
SMILES	Lung fibro prol	PTEN del growth	HUVEC prolif 384	H69AR inhibit	bCat KO growth
Cc1nnc(SCC(=O)NCc2ccccc2)n1-c1ccccc1	109.0	105.9	103.8	98.3	109.5
O=C(Nc1nccs1)c1cc2c(s1)-c1ccccc1OC2	.	16.8	.	.	24.8
Cc1cccc(NC(=S)NNC(=O)c2ccco2)c1	.	96.2	.	.	97.7
CCOC(=O)c1ccc2c(c1)NC(=O)C(N1CCN(c3ccc(OC)cc3)CC1)S2 (stereo not drawn)	46.1*	66.5	68.3	30.5*	77.7
Cc1oc2c(C)c(O)ccc2c(=O)c1-c1ccc2ccccc2n1	.	99.2	.	.	98.4
Cc1cc(N)n2ncc(-c3ccc(F)cc3)c2n1	81.3	93.3	79.2	69.1	80.4
O=C(CNC(=O)c1ccccc1Cl)N/N=C/c1ccc([N+](=O)[O-])s1	.	14.3	.	.	10.9
CCN(CC)c1ccc(/C=C2/SC(=O)N(C(C)C)C2=O)o1	.	5.2	.	.	5.6*
O=c1[nH]c2cc3c(cc2cc1C(c1nnnn1Cc1ccccc1)N1CCCCCC1)OCCO3 (stereo not drawn)	29.8*	99.0	68.7	2.1*	93.2
COc1ccccc1C1CC(=O)Nc2cc3c(cc21)OCCO3 (stereo not drawn)	55.6	12.3	45.5	21.9*	13.0
